Data: ChEMBL document CHEMBL1157240, “Caminosides B-D, antimicrobial glycolipids isolated from the marine sponge Caminus sphaeroconia” (J Nat Prod, 2006)
Active and inactive are the calls of the source. No cut-off for these calls is given here.

What was measured:
Escherichia coli [1] = experiment: Antimicrobial activity against enteropathogenic Escherichia coli assessed as inhibition of type 3 secretion by gel electrophoresis; type: functional, organism-based
Method in brief: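 EPEC cultured 24 h with test material, then centrifuged to give a bacterial pellet and a supernatant holding all secreted proteins. The pellet was inspected by eye, and samples that clearly shrank it were excluded as having general antibiotic or cytotoxic action.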

[2] = tested on: Stenotrophomonas maltophilia; experiment: Antimicrobial activity against Xanthomonas maltophilia assessed per disk; type: functional
Staphylococcus aureus = experiment: Antimicrobial activity against methicillin-resistant Staphylococcus aureus assessed per disk; type: functional
Globisporangium ultimum = experiment: Antimicrobial activity against Pythium ultimum assessed per disk; type: functional
Enterococcus = experiment: Antimicrobial activity against vancomycin-resistant Enterococcus assessed per disk; type: functional
Escherichia coli [3] = experiment: Antimicrobial activity against Escherichia coli; type: functional, organism-based

Row | Compound | IC50 (Escherichia coli [1]) | MIC [2] | MIC (Staphylococcus aureus) | MIC (Globisporangium ultimum) | MIC (Enterococcus) | Activity (Escherichia coli [1]) | Activity (Escherichia coli [3])
1 | CCCCCCCCC[C@H](CCCCCCCC(C)=O)O[C@@H]1O[C@H](CO)[C@@H](O)[C@H](O)[C@H]1O[C@@H]1O[C@H](CO[C@@H]2O[C@H](C)[C@H](O)[C@H](O)[C@@H]2O)[C@@H](OC(C)=O)[C@H](OC(=O)CCC)[C@H]1O[C@@H]1O[C@@H](C)[C@H](O)[C@@H](OC(=O)CCC)[C@@H]1O | 20 µM | – | – | – | – | – | –
2 | CCCCCCCCC[C@H](CCCCCCCC(C)=O)O[C@@H]1O[C@H](COC(C)=O)[C@@H](OC(C)=O)[C@H](OC(C)=O)[C@H]1O[C@@H]1O[C@H](CO[C@@H]2O[C@H](C)[C@H](OC(C)=O)[C@H](OC(C)=O)[C@@H]2OC(C)=O)[C@@H](OC(C)=O)[C@H](OC(=O)CCC)[C@H]1O[C@@H]1O[C@@H](C)[C@H](OC(C)=O)[C@@H](OC(C)=O)[C@@H]1OC(C)=O [CAMINOSIDE A PERACETATE] | – | >25 µg | >100 µg | >100 µg | >100 µg | inactive | –
3 | CCCCCCCCC[C@H](CCCCCCCC(C)=O)O[C@@H]1O[C@H](CO)[C@@H](O)[C@H](O)[C@H]1O[C@@H]1O[C@H](CO[C@@H]2O[C@H](C)[C@H](O)[C@H](O)[C@@H]2O)[C@@H](OC(C)=O)[C@H](OC(=O)CCC)[C@H]1O[C@@H]1O[C@@H](C)[C@H](O)[C@@H](O)[C@@H]1O [CAMINOSIDES A] | 20 µM | 25 µg | 12.5 µg | 50 µg | 12.5 µg | Active | inactive
